# ChEMBL document CHEMBL4376883, “Discovery and Optimization of Small Molecules Targeting the Protein-Protein Interaction of Heat Shock Protein 90 (Hsp90) and Cell Division Cycle 37 as Orally Active Inhibitors for the Treatment of Colorectal Cancer” (J Med Chem, 2020)
# Target: Heat shock protein HSP 90-beta/Hsp90 co-chaperone Cdc37 (Homo sapiens) (UniProt P08238+Q16543)
# Assay: Inhibition of His-tagged HSP90/GST-tagged Cdc37 (unknown origin) protein-protein interaction at 100 uM measured after 1 hr by HTRF assay relative to control
# Type: protein-complex assay
# Summary of the method: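 His-Hsp90 and GST-Cdc37 were premixed at a final 80 nM in PBS with 200 mM KF, pH 7.4. Compound was added and the mix incubated 1 h at 37 °C, then read by HTRF. Inhibition rate was taken at 100 μM compound.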
row,SMILES,inhibition [%]
1,Cc1cc(C)c(S(=O)(=O)N(CC(=O)O)c2ccc(Nc3ccnc(NC4CC4)n3)cc2)c(C)c1,< 50
2,COc1ccc(OC)c(S(=O)(=O)Nc2ccc(Nc3ccnc(N4CCCC4)n3)cc2)c1,41.8
3,COC(=O)CN(c1ccc(Nc2ccnc(N3CCCC3)n2)cc1)S(=O)(=O)c1c(C)cc(C)cc1C,65.4
4,CCNc1nccc(Nc2ccc(N(CC(=O)O)S(=O)(=O)c3c(C)cc(C)cc3C)cc2)n1,< 50
5,O=S(=O)(Nc1ccc(Nc2ccnc(N3CCCC3)n2)cc1)c1ccc2ccccc2c1,46.7
6,Cc1cc(C)c(S(=O)(=O)N(Cc2ccc(C(C)C)cc2)c2ccc(Nc3ccnc(N4CCCC4)n3)cc2)c(C)c1,< 50
7,COC(=O)CN(c1ccc(Nc2ccnc(N3CCCCC3)n2)cc1)S(=O)(=O)c1c(C)cc(C)cc1C,79.1
8,Cc1cc(C)c(S(=O)(=O)N(CC(=O)O)c2ccc(Nc3ccnc(N4CCN(C)CC4)n3)cc2)c(C)c1,71.1
9,CCNc1nccc(Nc2ccc(N(CC(=O)OC)S(=O)(=O)c3c(C)cc(C)cc3C)cc2)n1,< 50
10,CNc1nccc(Nc2ccc(N(CC(=O)OC)S(=O)(=O)c3c(C)cc(C)cc3C)cc2)n1,< 50
11,O=S(=O)(Nc1ccc(Nc2ccnc(N3CCCC3)n2)cc1)c1ccc(C(F)(F)F)cc1,< 20
12,CC(C)(C)c1ccc(S(=O)(=O)Nc2ccc(Nc3ccnc(N4CCCC4)n3)cc2)cc1,< 20
13,COC(=O)CN(c1ccc(Nc2ccnc(NC3CC3)n2)cc1)S(=O)(=O)c1c(C)cc(C)cc1C,< 50
14,CCN(CC)c1nccc(Nc2ccc(N(CC(=O)OC)S(=O)(=O)c3c(C)cc(C)cc3C)cc2)n1,< 50
15,CCN(CC)c1nccc(Nc2ccc(N(CC(=O)O)S(=O)(=O)c3c(C)cc(C)cc3C)cc2)n1,79.6
16,Cc1cc(C)c(S(=O)(=O)N(Cc2ccc(Cl)cc2)c2ccc(Nc3ccnc(N4CCCC4)n3)cc2)c(C)c1,< 50
17,Cc1cc(C)c(S(=O)(=O)N(CC(N)=O)c2ccc(Nc3ccnc(N4CCCC4)n3)cc2)c(C)c1,< 50
18,Cc1cc(C)c(S(=O)(=O)N(Cc2ccc(C(=O)O)cc2)c2ccc(Nc3ccnc(N4CCCC4)n3)cc2)c(C)c1,52.8
19,CCC(CC)Nc1nccc(Nc2ccc(N(CC(=O)O)S(=O)(=O)c3c(C)cc(C)cc3C)cc2)n1,< 50
20,Cc1cc(C)c(S(=O)(=O)N(CC(=O)O)c2ccc(Nc3ccnc(N4CCCCC4)n3)cc2)c(C)c1,86.2
21,COc1ccc(S(=O)(=O)Nc2ccc(Nc3ccnc(N4CCCC4)n3)cc2)cc1,< 20
22,CCC(CC)Nc1nccc(Nc2ccc(N(CC(=O)OC)S(=O)(=O)c3c(C)cc(C)cc3C)cc2)n1,< 50
23,Cc1cc(C)c(S(=O)(=O)Nc2ccc(Nc3ccnc(N4CCCC4)n3)cc2)c(C)c1,66
24,COC(=O)CN(c1ccc(Nc2ccnc(N3CCN(C)CC3)n2)cc1)S(=O)(=O)c1c(C)cc(C)cc1C,70.1
25,COc1ccc(S(=O)(=O)Nc2ccc(Nc3ccnc(N4CCCC4)n3)cc2)c(OC)c1,36.2
26,Cc1cc(C)c(S(=O)(=O)N(CC(=O)O)c2ccc(Nc3ccnc(N4CCCCCC4)n3)cc2)c(C)c1,< 50
27,COc1ccc(CN(c2ccc(Nc3ccnc(N4CCCC4)n3)cc2)S(=O)(=O)c2c(C)cc(C)cc2C)cc1,< 50
28,COC(=O)CN(c1ccc(Nc2ccnc(N3CCCCCC3)n2)cc1)S(=O)(=O)c1c(C)cc(C)cc1C,< 50
29,CNc1nccc(Nc2ccc(N(CC(=O)O)S(=O)(=O)c3c(C)cc(C)cc3C)cc2)n1,< 50
